Source: ChEMBL document CHEMBL1250446, “Novel targets for Huntington's disease in an mTOR-independent autophagy pathway” (Nat Chem Biol, 2008)
Active and inactive are the calls of the source. Residues, ends and D or L forms follow the SMILES beside them.

Tests used:
[1] = tested on: COS-7; assay: Induction of autophagy in african green monkey COS7 cells expressing EGFP-HDQ74/m-calpain assessed as decrease in EGFP-HDQ74 aggregation at 500 uM after 48 hrs; assay type: functional, cell-based; details: Chlorocebus aethiops
[2] = tested on: SK-N-SH; assay: Induction of autophagy in human SK-N-SH cells expressing EGFP-HDQ74 assessed as reduction in EGFP-HDQ74 aggregation at 500 uM after 48 hrs by densitometric analysis; assay type: functional, cell-based
[3] = species: Danio rerio; assay: Protection of neurodegeneration in zebrafish Huntington's disease model expressing EGFP-tagged huntingtin exon with EGFP-HDQ71 in rod photoreceptor assessed as decrease in […] aggregation at 100 uM; assay type: functional, organism-based
How it was run: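 Transgenic zebrafish embryos kept in 0.1 mM PTU from 1 to 3 d.p.f. and screened by EGFP, then dark-reared 3–9 d.p.f. in compound in E3 medium (pH 7.2), refreshed daily. Fixed in 4% PFA, cryosectioned at 12 μm; aggregates counted over 96 μm of central eye. Mean of 10 fish; ANOVA with Dunnett test.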

[4] = tested on: PC-12; assay: Induction of autophagy in rat stable inducible PC12 cells expressing A53T alpha-synuclein assessed as inhibition of PACAP-retarded A53T alpha-synuclein clearance at 500 uM after 24 hrs by densitometric analysis; assay type: functional, cell-based
How it was run: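 Inducible PC12 A53T α-synuclein line (doxycycline 1 μg/ml 48 h, then 24 h off-induction) treated 24 h with 100 nM PACAP with or without compound. Clearance measured by anti-HA immunoblot, densitometry relative to actin.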

[5] = tested on: PC-12; assay: Induction of autophagy in rat stable inducible PC12 cells assessed as increase in LC3-2 level at 500 uM after 24 hrs by immunoblotting analysis; assay type: functional, cell-based
How it was run: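 Stable inducible PC12 cells exposed 24 h; endogenous LC3-II measured by anti-LC3 immunoblotting, with densitometry relative to actin.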

[6] = tested on: PC-12; assay: Induction of autophagy in rat stable inducible PC12 cells expressing A53T alpha-synuclein assessed as A53T alpha-synuclein clearance at 500 uM after 24 hrs by densitometric analysis; assay type: functional, cell-based
How it was run: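 Inducible PC12 A53T α-synuclein (HA) cells induced with 1 μg/ml doxycycline for 48 h. Doxycycline then removed for 24 h with compound or DMSO. Remaining protein measured by anti-HA immunoblot, densitometry relative to actin.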

[7] = species: Danio rerio; assay: Protection of neurodegeneration in zebrafish Huntington's disease model expressing EGFP-tagged huntingtin exon with EGFP-HDQ71 in rod photoreceptor assessed as induction of rhodopsin expression at 100 uM; assay type: functional, organism-based
How it was run: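 Zebrafish larvae dosed 3–9 d.p.f. in E3 medium (daily refresh, dark-reared), lysed in 80% RIPA/100 mM DTT with protease inhibitor for 1 h on ice. Proteins run on 10% SDS-PAGE and blotted with anti-rhodopsin (Zpr3, 1:1000), anti-Zpr1 and anti-EGFP; ECL detection.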

[8] = tested on: PC-12; assay: Induction of autophagy in undifferentiated rat stable inducible PC12 cells expressing EGFP-HDQ74 assessed as EGFP-HDQ74 clearance at 10 uM after 96 hrs by calpain activation assay; assay type: functional, cell-based
[9] = tested on: PC-12; assay: Induction of autophagy in differentiated rat stable inducible PC12 cells expressing A53T alpha-synuclein assessed as A53T alpha-synuclein clearance at 10 uM after 96 hrs by calpain activation assay; assay type: functional, cell-based
[10] = tested on: COS-7; assay: Induction of autophagy in african green monkey COS7 cells expressing EGFP-HDQ74 assessed as inhibition of PLC-epsilon overexpression-induced EGFP-HDQ74 aggregation at 50 uM after 48 hrs; assay type: functional, cell-based; details: Chlorocebus aethiops
[11] = tested on: COS-7; assay: Induction of autophagy in african green monkey COS7 cells assessed as increase in autophagosome at 50 uM after 24 hrs by electron microscopy; assay type: functional, cell-based; details: Chlorocebus aethiops
How it was run: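 COS-7 cells exposed 24 h, fixed, and examined by electron microscopy. Early and late autophagosome-like structures were counted per 50 cell profiles. Student's t-test; error bars are standard error of the mean.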

[12] = tested on: COS-7; assay: Induction of autophagy in african green monkey COS7 cells expressing EGFP-HDQ74/rheb assessed as reduction in EGFP-HDQ74 aggregation at 50 uM after 48 hrs; assay type: functional, cell-based; details: Chlorocebus aethiops
[13] = tested on: COS-7; assay: Induction of autophagy in african green monkey COS7 cells expressing EGFP-LC3 assessed as increase in EGFP-LC3 vesicle at 50 uM after 24 hrs; assay type: functional, cell-based; details: Chlorocebus aethiops
[14] = tested on: HeLa; assay: Induction of autophagy in human HeLa cells expressing EGFP-LC3 assessed as increase in LC3-2 level at 50 uM in presence of 400 nM bafilomycin A1; assay type: functional, cell-based
[15] = tested on: PC-12; assay: Induction of autophagy in undifferentiated rat stable inducible PC12 cells expressing A53T alpha-synuclein assessed as A53T alpha-synuclein clearance at 10 uM after 96 hrs by calpain activation assay; assay type: functional, cell-based
[16] = tested on: PC-12; assay: Induction of autophagy in differentiated rat stable inducible PC12 cells expressing EGFP-HDQ74 assessed as EGFP-HDQ74 clearance at 10 uM after 96 hrs by calpain activation assay; assay type: functional, cell-based
[17] = tested on: COS-7; assay: Induction of autophagy in african green monkey COS7 cells expressing EGFP-HDQ74/rheb assessed as reduction in EGFP-HDQ74 aggregation at 0.2 uM after 2 hrs; assay type: functional, cell-based; details: Chlorocebus aethiops
[18] = tested on: COS-7; assay: Induction of autophagy in african green monkey COS7 cells expressing EGFP-LC3 assessed as increase in EGFP-LC3 vesicle at 0.2 uM after 2 hrs; assay type: functional, cell-based; details: Chlorocebus aethiops
How it was run: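 COS-7 transfected 4 h with EGFP-LC3, then exposed 2 h together with 2.5 μM thapsigargin. Each EGFP-positive cell was scored positive if it had >5 EGFP-LC3 vesicles. Blinded fluorescence microscopy; triplicate, at least twice.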

[19] = tested on: SK-N-SH; assay: Induction of autophagy in human SK-N-SH cells expressing EGFP-HDQ74/m-calpain assessed as inhibition of EGFP-HDQ74 aggregation at 1 uM after 48 hrs; assay type: functional, cell-based
[20] = tested on: SK-N-SH (Homo sapiens); assay: Induction of autophagy in human SK-N-SH cells assessed as increase in LC3-2 level at 0.33 uM after 24 hrs by immunoblotting analysis
[21] = tested on: Drosophila; assay: Protection of neurodegeneration in Drosophila Huntington's disease model assessed as induction autophagy at 1.25 mM; assay type: functional, organism-based
How it was run: (§1)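 Progeny reared on instant food with drug (from 0.5 M DMSO stock) or DMSO, at 25°C, 70% humidity, 12 h light/dark. Photoreceptors scored by pseudopupil technique 2 days after eclosion; paired t-test on experiment averages.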

[22] = species: Danio rerio; assay: Protection of neurodegeneration in zebrafish Huntington's disease model expressing EGFP-tagged huntingtin exon with EGFP-HDQ71 in rod photoreceptor assessed as loss of rhodopsin expression at 3 uM
[23] = species: Danio rerio; assay: Protection of neurodegeneration in zebrafish Huntington's disease model expressing EGFP-tagged huntingtin exon with EGFP-HDQ71 in rod photoreceptor assessed as decrease in […] aggregation at 3 uM
[24] = tested on: SK-N-MC; assay: Induction of autophagy in Atg positive human SK-N-MC cells expressing EGFP-HDQ74 at 1 uM after 48 hrs; assay type: functional, cell-based
[25] = species: Danio rerio; assay: Protection of neurodegeneration in zebrafish Huntington's disease model expressing EGFP-tagged huntingtin exon with EGFP-HDQ71 in rod photoreceptor assessed as induction of rhodopsin expression at 3 uM; assay type: functional, organism-based
How it was run: (§2)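 Zebrafish larvae dark-reared 3–9 d.p.f. with drug in E3, refreshed daily, then lysed in RIPA/DTT. Western blot with anti-rhodopsin (Zpr3, 1:1000), anti-Zpr1 and anti-EGFP antibodies; ECL detection.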

[26] = species: Danio rerio; assay: Protection of neurodegeneration in zebrafish Huntington's disease model expressing EGFP-tagged huntingtin exon with EGFP-HDQ71 in rod photoreceptor assessed as decrease in […] aggregation at 3 uM; assay type: functional, organism-based
How it was run: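 Transgenic zebrafish larvae raised in PTU to 3 d.p.f., then dark-reared 3–9 d.p.f. with drug in E3 medium (pH 7.2), refreshed daily. Fixed fish were cryosectioned at 12 μm and aggregates counted over 96 μm of the central eye. Means from 10 fish per group; ANOVA with Dunnett's test.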

[27] = tested on: SK-N-SH (Homo sapiens); assay: Induction of autophagy in human SK-N-SH cells expressing EGFP-HDQ74 assessed as reduction in EGFP-HDQ74 aggregation at 1 uM after 48 hrs by densitometric analysis
[28] = tested on: Drosophila; assay: Protection of neurodegeneration in Drosophila Huntington's disease model assessed as induction autophagy at 2.5 mM; assay type: functional, organism-based; how it was run: as §1
[29] = tested on: SK-N-SH; assay: Induction of autophagy in human SK-N-SH cells expressing EGFP-HDQ74 assessed as inhibition of Bay K8644-induced EGFP-HDQ74 aggregation at 1 uM after 48 hrs; assay type: functional, cell-based
How it was run: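 SK-N-SH cells transfected with EGFP-HDQ74 (LipofectAMINE PLUS, 4 h), then exposed alongside 1 μM (±)-Bay K8644. Proportion of EGFP-positive cells with aggregates scored at 48 h post-transfection by a blinded observer.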

[30] = species: Mus musculus; assay: Induction of autophagy in Atg deficient mouse […] expressing EGFP-HDQ74 at 1 uM after 48 hrs; assay type: functional
[31] = tested on: SK-N-MC; assay: Cytotoxicity against human SK-N-MC cells expressing EGFP-HDQ74 at 1 uM after 48 hrs; assay type: cell-based
[32] = tested on: COS-7; assay: Induction of autophagy in african green monkey COS7 cells expressing PLC-epsilon assessed as calpain activation at 2.5 uM after 30 mins by immunoblotting analysis; assay type: functional, cell-based; details: Chlorocebus aethiops
How it was run: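 Calpain activation in COS-7 after 30 min exposure, alongside 2.5 μM thapsigargin where applied; immunoblot of the active calpain small subunit.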

[33] = species: Danio rerio; assay: Protection of neurodegeneration in zebrafish Huntington's disease model expressing EGFP-tagged huntingtin exon with EGFP-HDQ71 in rod photoreceptor assessed as induction of rhodopsin expression at 1 uM; assay type: functional, organism-based; how it was run: as §2
[34] = tested on: SK-N-SH; assay: Induction of autophagy in human SK-N-SH cells assessed as inhibition of Bay K8644-induced calpain activation; assay type: functional, cell-based
How it was run: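 SK-N-SH cells pretreated 15 min, then given 1 μM (±)-Bay K8644 for 4 h. The active calpain small subunit was detected by immunoblot.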

[35] = tested on: COS-7; assay: Induction of autophagy in african green monkey COS7 cells assessed as increase in LC3-2 vesicle at 50 uM after 24 hrs by immunofluorescence assay; assay type: functional, cell-based; details: Chlorocebus aethiops
How it was run: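 Fixed COS-7 cells, after 24 h exposure, immunostained for LC3 with an anti-LC3 primary and Alexa-conjugated secondary; confocal imaging of LC3-positive vesicles.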

C[C@H]1O[C@@H](n2cnc3c(N)ncnc32)C[C@@H]1O
active: Activity [1] | Activity [2] | Activity [3] | Activity [4] | Activity [5] | Activity [6] | Activity [7]

CCCC[C@@H](C=O)NC(=O)[C@H](CC(C)C)NC(=O)OCc1ccccc1
active: Activity [8] | Activity [9] | Activity [10] | Activity [11] | Activity [12] | Activity [13] | Activity [14] | Activity [15] | Activity [16]

CO[C@H]1C[C@@H]2CC[C@@H](C)[C@@](O)(O2)C(=O)C(=O)N2CCCC[C@H]2C(=O)O[C@H]([C@H](C)C[C@@H]2CC[C@@H](O)[C@H](OC)C2)CC(=O)[C@H](C)/C=C(\C)[C@@H](O)[C@@H](OC)C(=O)[C@H](C)C[C@H](C)/C=C/C=C/C=C/1C
active: Activity [17] | Activity [18]

COc1ccc(CCN(C)CCCC(C#N)(c2ccc(OC)c(OC)c2)C(C)C)cc1OC (stereo not given)
active: Activity [20] | Activity [21] | Activity [23] | Activity [24] | Activity [25] | Activity [26] | Activity [27] | Activity [28] | Activity [29]
inactive: Activity [19] | Activity [22] | Activity [30]

COC(=O)C1=C(C)NC(C)=C([N+](=O)[O-])C1c1ccccc1C(F)(F)F (racemic)
active: Activity [32] | Activity [24] | Activity [33] | inhibition [34] Dose-dependent effect
Toxic: Activity [31]
inactive: Activity [25] | Activity [27] | Activity [30]

CSCC[C@@H](C=O)NC(=O)[C@H](CC(C)C)NC(=O)[C@H](CC(C)C)NC(C)=O (Ac-Leu-Leu-Met-aldehyde)
active: Activity [35] | Activity [14]
